The values that follow come from ChEMBL document CHEMBL1212780, “Anti-Clostridium difficile potential of tetramic acid derivatives from Pseudomonas aeruginosa quorum-sensing autoinducers” (Antimicrob Agents Chemother, 2010).

SMILES strings stand for the structures. The source made the active and inactive calls. No cut-off for these calls is given here.

Data set [1] deals with Clostridioides difficile. Kind of data set: Antibacterial activity against Clostridium difficile assessed induction of bacteriolysis at 50 uM after 26 hrs. It counts as functional, organism-based. In a few lines: (§1)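 Anaerobic cultures in supplemented BHI were incubated with compound (30 or 50 μM depending on compound) for 26 h at 37°C. OD600 was read at each time point to follow growth and lysis, compared with an untreated control.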

The subject of data set [2] is Clostridioides difficile. Kind of data set: Drug uptake in Clostridium difficile assessed as dansylated compound accumulation at cell surface by electron microscopy. It counts as ADME, organism-based. In a few lines:
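Bacteria treated with dansyl-labelled compound, fixed in 0.5% glutaraldehyde/2% paraformaldehyde at 4°C for 1 h without osmium, and embedded in Unicryl. Ultrathin sections blocked in 1.5% BSA, then rabbit anti-dansyl (1:100, 2 h, room temperature) and 10-nm gold anti-rabbit IgG (1:20, 30 min). Nonimmune serum used as negative control.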

The test system of data set [3] is Clostridioides difficile. Kind of data set: Antibacterial activity against Clostridium difficile assessed as inhibition of bacterial viability at 3 to 50 uM after 24 hrs. It counts as functional, organism-based. The method in brief:
(§2)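 Cultured anaerobically for 24 h at 37°C in supplemented BHI broth with a range of compound concentrations. Survivors counted by plating 10-fold serial dilutions. Detection limit 2 log CFU/ml. Compared against bacteria grown without compound.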

For data set [4], the system named is Clostridioides difficile. Kind of data set: Antibacterial activity against Clostridium difficile 1 assessed as inhibition of bacterial viability at 50 uM after 24 hrs. Type of data set: functional, organism-based. In a few lines: (§3)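 C. difficile clinical isolates from pseudomembranous colitis patients, grown anaerobically at 37°C in BHI broth with 1% yeast extract and 0.1% L-cysteine. Cultured 24 h with compound, then viable counts taken by plating serial 10-fold dilutions on Mueller-Hinton agar with 5% sheep blood. n = 3. Detection limit 2 log CFU/ml.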

Data set [5] has as its system Clostridioides difficile. Kind of data set: Antibacterial activity against Clostridium difficile 2 assessed as inhibition of bacterial viability at 50 uM after 24 hrs. Type of data set: functional, organism-based. In a few lines: as §3
Data set [6] deals with Clostridioides difficile. Kind of data set: Antibacterial activity against Clostridium difficile 3 assessed as inhibition of bacterial viability at 50 uM after 24 hrs. It counts as functional, organism-based. In a few lines: as §3
The subject of data set [7] is Clostridioides difficile. Briefly: Antibacterial activity against Clostridium difficile 4 assessed as inhibition of bacterial viability at 50 uM after 24 hrs. It counts as functional, organism-based. In a few lines: as §3
For data set [8], the system named is Clostridioides difficile. Kind of data set: Antibacterial activity against Clostridium difficile assessed as induction of changes in cell surface structures by electron microscopy. Type of data set: functional, organism-based. In a few lines:
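Postfixed 1 h in 1% OsO4, ethanol-dehydrated and Epon-embedded. Surface structure of treated cells compared with control cells.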

Data set [9] concerns Clostridioides difficile. Briefly: Induction of lipid membranes composition changes in Clostridium difficile by NMR spectroscopy. Type of data set: functional, organism-based.
The subject of data set [10] is Clostridioides difficile. Briefly: Antibacterial activity against Clostridium difficile 1 assessed as inhibition of bacterial viability after 24 hrs. Type of data set: functional, organism-based. In a few lines: (§4)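 Four clinical isolates from pseudomembranous colitis patients, grown anaerobically at 37°C in BHI broth with 1% yeast extract and 0.1% L-cysteine. Broth cultures exposed 24 h to a range of compound concentrations (autoinducers at 50 μM). Viable counts made by plating 10-fold serial dilutions on sheep-blood Mueller-Hinton agar; n = 3.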

Data set [11] deals with Clostridioides difficile. Kind of data set: Antibacterial activity against Clostridium difficile 2 assessed as inhibition of bacterial viability after 24 hrs. It counts as functional, organism-based. In a few lines: as §4
Data set [12] deals with Clostridioides difficile. Kind of data set: Antibacterial activity against Clostridium difficile 3 assessed as inhibition of bacterial viability after 24 hrs. Type of data set: functional, organism-based. In a few lines:
as §4

For data set [13], the system named is Clostridioides difficile. Briefly: Antibacterial activity against Clostridium difficile 4 assessed as inhibition of bacterial viability after 24 hrs. It counts as functional, organism-based. The method in brief:
as §4

The test system of data set [14] is Clostridioides difficile. Kind of data set: Antibacterial activity against Clostridium difficile assessed as induction of morphological changes at 50 uM after 30 mins by Gram staining. Type of data set: functional, organism-based. The method in brief: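 Bacteria grown 24 h at 37°C, pelleted at 5,000 rpm for 5 min, then exposed to compound at 50 μM for the stated time. Gram-stained and examined by light microscopy, compared with untreated cells.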

In data set [15] the test system is Clostridioides difficile. Kind of data set: Antibacterial activity against Clostridium difficile assessed induction of bacteriolysis at 30 uM after 26 hrs. It counts as functional, organism-based. In a few lines:
as §1

The test system of data set [16] is Clostridioides difficile. Briefly: Antibacterial activity against Clostridium difficile assessed as inhibition of bacterial viability at 10 uM after 24 hrs relative to untreated control. Type of data set: functional. The method in brief: as §2

As to `CCCCCCCCC/C(O)=C1/C(=O)N[C@H](CCO)C1=O`, in the data set with Clostridioides difficile [1], the result was Active. In addition, the Drug uptake entry in the data set on Clostridioides difficile [2] was “Active”. The inhibition result with Clostridioides difficile [3] was “Active”.
Take `CCCCCCCCCC(=O)CC(=O)N[C@H]1CCOC1=O`: the inhibition result in the data set on Clostridioides difficile [4], in the data set on Clostridioides difficile [5], in the data set with Clostridioides difficile [6] and with Clostridioides difficile [7] was “inactive” in each case. In addition, the result with Clostridioides difficile [8] and with Clostridioides difficile [9] was inactive.
For the molecule `CCCCCCCCC/C(O)=C1/C(=O)N[C@@H](CCO)C1=O`, the outcome in the data set on Clostridioides difficile [1], in the data set on Clostridioides difficile [14], in the data set on Clostridioides difficile [8] and with Clostridioides difficile [9] was Active. The inhibition result in the data set with Clostridioides difficile [10], in the data set on Clostridioides difficile [11], in the data set with Clostridioides difficile [12] and with Clostridioides difficile [13] was “Dose-dependent effect” in each case. Besides, the Drug uptake entry with Clostridioides difficile [2] is “Active”.
In the case of `CCCCCCCCC/C(O)=C1/C(=O)N[C@@H](C)C1=O`, in the data set with Clostridioides difficile [1], the outcome was Active. The Drug uptake result in the data set on Clostridioides difficile [2] is “Active”. In addition, the inhibition entry in the data set on Clostridioides difficile [3] is “Active”.
As for `CCCC(=O)N[C@H]1CCOC1=O`, the inhibition entry with Clostridioides difficile [4], in the data set on Clostridioides difficile [5], with Clostridioides difficile [6] and with Clostridioides difficile [7] was “inactive” throughout.
`CCC/C(O)=C1/C(=O)N[C@@H](CCO)C1=O`: the inhibition entry in the data set with Clostridioides difficile [3] is “Active”.
For the molecule `CCCCCCCCC/C(O)=C1\C(=O)CN(C)C1=O`, the inhibition entry in the data set with Clostridioides difficile [3] is “Active”. The outcome in the data set with Clostridioides difficile [15] was Active.
Regarding `CCCCCCCCC/C(O)=C1\C(=O)CNC1=O`, the inhibition result in the data set on Clostridioides difficile [3] was “Active”. The “fold change (FC)” value in the data set on Clostridioides difficile [16] was 100000. For the same molecule, the result in the data set with Clostridioides difficile [15] was Active.
For `CCCCCCCCC/C(OC)=C1/C(=O)N[C@@H](CCO)C1=O`, the inhibition entry in the data set on Clostridioides difficile [3] is “Active”.
